The values that follow come from ChEMBL document CHEMBL1153939, “Novel antagonists of serotonin-4 receptors: synthesis and biological evaluation of pyrrolothienopyrazines” (Bioorg Med Chem, 2009).

What all share (format): cell membranes
Test [1] has as its target 5-hydroxytryptamine receptor 4 (Cavia porcellus) (UniProt O70528). The test is described as follows: Displacement of [3H]GR-113808 from 5HT4 receptor in guinea pig striatum membrane at 10 nM. The essentials:
(§1)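 Guinea pig membranes (15 µg protein/mL) incubated 30 min at 37 °C with 0.6 nM [3H]GR113808 in 50 mM HEPES, pH 7.4, with fixed test concentrations. Nonspecific binding defined with 10 µM serotonin.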
In general terms: Displacement assays read how much labelled ligand stays bound in the presence of the test substance.

Test [2] shares this target. The test is described as follows: Displacement of [3H]GR-113808 from 5HT4 receptor in guinea pig striatum membrane at 1 uM. The essentials:
as §1

Test [3] has as its target 5-hydroxytryptamine receptor 4 (Cavia porcellus, UniProt O70528). The test is described as follows: Displacement of [3H]GR-113808 from 5HT4 receptor in guinea pig striatum membrane. In short, it runs like this:
as §1

The structures appear in SMILES notation.

5-hydroxytryptamine receptor 4, sequence (O70528 whole entry): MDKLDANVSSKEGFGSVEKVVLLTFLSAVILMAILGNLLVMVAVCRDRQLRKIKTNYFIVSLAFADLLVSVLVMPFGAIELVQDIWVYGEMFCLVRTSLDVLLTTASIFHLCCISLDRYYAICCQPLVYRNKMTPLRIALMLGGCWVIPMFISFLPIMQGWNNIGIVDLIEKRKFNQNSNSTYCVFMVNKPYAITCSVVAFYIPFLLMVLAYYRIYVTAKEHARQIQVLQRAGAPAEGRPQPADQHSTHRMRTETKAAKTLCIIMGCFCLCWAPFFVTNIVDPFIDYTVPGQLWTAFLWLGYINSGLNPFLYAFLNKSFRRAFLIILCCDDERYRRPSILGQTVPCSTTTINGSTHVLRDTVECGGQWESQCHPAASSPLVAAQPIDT
5-hydroxytryptamine receptor 4 (Cavia porcellus), sequence (O70528 whole entry): as above

What is called inhibition is the relative decrease from the control value, in per cent. A higher inhibition goes with strong suppression. Consider `CCCN1CCC(Oc2nc3ccsc3n3cccc23)CC1`, for which the inhibition amounted to 10% in test [1] and 67% in test [2].
The term Ki denotes a dissociation constant, usually derived from enzyme kinetics or from competition with a known ligand. A higher Ki goes with a looser hold on the target. As for `C=CCN1CCC(COc2nc3sccc3n3cccc23)CC1`, the figures for the inhibition in test [1] and in test [2] were 49% and 99%, respectively. This compound also showed a Ki in test [3] of 29.5 nM.
Turning to `CCC(C)N1CCC(COc2nc3scc(C)c3n3cccc23)CC1` (configuration not stated), the figures for the inhibition in test [1] and in test [2] were 18% and 100%, respectively.
As to `c1cc2c(OCCC3CCCCN3)nc3ccsc3n2c1` (configuration not stated), the inhibition is 5% in test [1] and 90% in test [2]. The same compound had a Ki in test [3] of 617 nM.
Regarding `c1cc2c(OCC3CCCCN3)nc3ccsc3n2c1` (configuration not stated), the values for the inhibition in test [1] and in test [2] were 18% and 90%, respectively.
In the same order, the values of `CCCN1CCCC(COc2nc3ccsc3n3cccc23)C1` (configuration not stated) are 0% and 91%.
For `CCCCN1CCN(CCOc2nc3ccsc3n3cccc23)CC1`, in that order: 12% and 66%.
For `c1cc2c(OC3CCNCC3)nc3ccsc3n2c1`, the inhibition in test [1] came to 0%; in test [2], 26%.
On to `CCCCCN1CCC(COc2nc3scc(C)c3n3cccc23)CC1`, for which the inhibition was 20% in test [1] and 100% in test [2].
Consider `c1ccc(CN2CCC(COc3nc4ccsc4n4cccc34)CC2)cc1`, for which the inhibition in test [1] was found to be 0%; in test [2], 100%. This compound gave a Ki in test [3] of 63.1 nM.
On to `CCN1CCC(COc2nc3scc(C)c3n3cccc23)CC1`, for which the inhibition in test [1] is 30%; in test [2], 100%. Moreover, in test [3], the affinity corresponds to a Ki of 9.55 nM.
With `c1cc2c(OCCN3CCOCC3)nc3ccsc3n2c1`, the values for the inhibition in test [1] and in test [2] were 12% and 18%, respectively.
As to `CC(C)N1CCC(COc2nc3ccsc3n3cccc23)CC1`, the inhibition amounted to 38% in test [1] and 100% in test [2]. The same compound showed a Ki in test [3] of 18.2 nM.
With `Cc1csc2nc(OCC3CCN(C)CC3)c3cccn3c12`, the inhibition in test [1] turned out to be 13%; in test [2] it was 100%.
For `CCN(CC)CCCCOc1nc2ccsc2n2cccc12`, the values for the inhibition in test [1] and in test [2] were 34% and 100%, respectively. The same compound gave a Ki in test [3] of 16.2 nM.
As for `CCCCCN1CCC(COc2nc3ccsc3n3cccc23)CC1`, the inhibition amounted to 55% in test [1] and 99% in test [2]. Further, the affinity in test [3] corresponds to a Ki of 25.7 nM.
For the compound `C=CCN1CCC(COc2nc3scc(C)c3n3cccc23)CC1`, the inhibition was 26% in test [1] and 100% in test [2]. This compound showed a Ki in test [3] of 8.51 nM.
In the same order, the values of `CCCN1CCC(COc2nc3ccsc3n3cccc23)CC1` are 97%, 100% and 16.2 nM.
Consider `CCCCCN1CCC(COc2nc3sccc3n3cccc23)CC1`, for which the values for the inhibition in test [1] and in test [2] were 13% and 100%, respectively. In test [3], this compound showed a Ki of 49 nM.
With `c1ccc(CN2CCN(CCOc3nc4ccsc4n4cccc34)CC2)cc1`, the inhibition in test [1] is 0%; in test [2], 13%.
As for `CNCCOc1nc2ccsc2n2cccc12`, the inhibition in test [1] is 9%; in test [2] it was 7%.
With `CCCN1CCN(CCOc2nc3ccsc3n3cccc23)CC1`, the inhibition is 0% in test [1] and 72% in test [2].
In the same order, the values of `c1cc2c(OC3CN4CCC3CC4)nc3ccsc3n2c1` (configuration not stated) are 11% and 53%.
For `CCCN1CCCCC1CCOc1nc2ccsc2n2cccc12` (configuration not stated), the inhibition is 0% in test [1] and 72% in test [2].
For the compound `c1cc2c(OCCCN3CCCCC3)nc3ccsc3n2c1`, the inhibition was determined as 30% in test [1] and 100% in test [2]. This compound showed a Ki in test [3] of 52.5 nM.
As to `C=CCCN1CCC(COc2nc3ccsc3n3cccc23)CC1`, the figures for the inhibition in test [1] and in test [2] were 23% and 100%, respectively. This compound had a Ki in test [3] of 37.2 nM.
On to `CCCCN1CCCC(COc2nc3ccsc3n3cccc23)C1` (configuration not stated), for which the inhibition in test [1] amounted to 0%; in test [2], 82%.
For the compound `CCN1CCC(COc2nc3sccc3n3cccc23)CC1`, the figures for the inhibition in test [1] and in test [2] were 0% and 92%, respectively.
Consider `CCCN1CCC(COc2nc3sccc3n3cccc23)CC1`, for which the inhibition came out at 54% in test [1] and 100% in test [2]. Moreover, affinity in test [3] was put at a Ki of 11.7 nM.
For the compound `C=CCN1CCC(COc2nc3ccsc3n3cccc23)CC1`, the inhibition in test [1] stood at 32%; in test [2], 95%. In addition, the Ki in test [3] is 8.71 nM.
As for `c1cc2c(OCCN3CCNCC3)nc3ccsc3n2c1`, the inhibition was determined as 0% in test [1] and 38% in test [2].
For the compound `Cc1csc2nc(OCCCN3CCCCC3)c3cccn3c12`, the figures for the inhibition in test [1] and in test [2] were 26% and 100%, respectively. In test [3], this compound gave a Ki of 12.9 nM.
With `c1cc2c(OCCCCN3CCCCC3)nc3ccsc3n2c1`, the inhibition is 16% in test [1] and 100% in test [2]. The affinity in test [3], expressed as Ki, was 57.5 nM.
For `CCCCN1CCC(Oc2nc3ccsc3n3cccc23)CC1`, the inhibition was found to be 1% in test [1] and 50% in test [2].
Regarding `c1cc2c(OCCN3CCCC3)nc3ccsc3n2c1`, the inhibition in test [1] was determined as 7%; in test [2], 60%.
For `CN1CCC(COc2nc3sccc3n3cccc23)CC1`, the inhibition in test [1] turned out to be 20%; in test [2], 100%. In test [3], this compound had a Ki of 38 nM.
For `CN(CCOc1nc2ccsc2n2cccc12)Cc1ccccc1`, the inhibition in test [1] came to 2%; in test [2], 20%.
Turning to `c1cc2c(OCCN3CCCCC3)nc3ccsc3n2c1`, the inhibition in test [1] is 5%; in test [2] it was 73%. The compound also showed a Ki in test [3] of 417 nM.
As for `CCCCN1CCC(COc2nc3scc(C)c3n3cccc23)CC1`, the inhibition in test [1] was 75%; in test [2], 100%. In test [3], this compound showed a Ki of 5.37 nM.
`NCCOc1nc2ccsc2n2cccc12`: the inhibition in test [1] and in test [2] was 0% in each case.
Turning to `CCCCN1CCC(COc2nc3sccc3n3cccc23)CC1`, the inhibition in test [1] amounted to 56%; in test [2], 100%. The compound further showed a Ki in test [3] of 20.9 nM.
As for `c1cc2c(OCCCN3CCCC3)nc3ccsc3n2c1`, the inhibition was found to be 15% in test [1] and 100% in test [2]. Also, the Ki in test [3] was 74.1 nM.
`CN1CCC(COc2nc3ccsc3n3cccc23)CC1`: the inhibition in test [1] came out at 0%; in test [2] it was 100%. In test [3], this compound showed a Ki of 58.9 nM.
Take `c1cc2c(OCC3CCNCC3)nc3ccsc3n2c1`: the inhibition in test [1] was 8%; in test [2], 74%.
`Cc1csc2nc(OCC3CCN(Cc4ccccc4)CC3)c3cccn3c12`: the results for the inhibition in test [1] and in test [2] were 11% and 100%, respectively.
For `c1cc2c(OCCCN3CCNCC3)nc3ccsc3n2c1`, in that order: 14% and 75%.
`C=CCCN1CCC(COc2nc3scc(C)c3n3cccc23)CC1`: the inhibition in test [1] came out at 28%; in test [2], 100%. The Ki in test [3] is 11.2 nM.
For the compound `CCC(C)N1CCC(COc2nc3ccsc3n3cccc23)CC1` (configuration not stated), the inhibition in test [1] was determined as 2%; in test [2] it was 56%.
`Cc1csc2nc(OCC3CCN(C(C)C)CC3)c3cccn3c12`: the results for the inhibition in test [1] and in test [2] were 30% and 100%, respectively. The same compound gave a Ki in test [3] of 6.46 nM.
